Experimental data reported in paper PMC4744243 (Oncogene, 2015).
pIC50: −log10 of the molar value. Read-outs that look alike come from different tables or passages of the source.

How the values were obtained:
[1] = test system: K-P (KARPAS422-parental cells); type: cell-based; conditions: 10 μM for 6 days
[2] = test system: K-R2- and K-R10-derived cell clones; type: cell-based; conditions: four K-R2- and K-R10-derived clones; 6-day
[3] = test system: H3K4, K9, K36 and K79 methylation; experiment: Western blot and histone profiling of other H3 methylation marks; type: cell-based; conditions: 2 or 10 µM, 3 days
In short: (§1)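 Karpas422 parental cells were grown in RPMI-1640 with 10% FBS at 37 °C and 5% CO2. Histones were extracted from pellets of 5 × 10^6 cells with a histone purification kit. Free lysines were blocked by derivatization, and methylated H3 peptides were then analysed by high-resolution mass spectrometry.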

[4] = test system: K-P (KARPAS422-parental cells); conditions: 6-day, compared with EI1
tumor xenograft = conditions: high-dose treatment; after cessation of the dosing; cited from earlier work
WSU-DLCL2 xenograft = conditions: high-dose; 28-day treatment cycle; cited from earlier work
PRC2^WT = PRC2^WT (Homo sapiens, UniProt Q15910); type: biochemical; conditions: read-out: IC50 WT, [SAM] 1 µM
PRC2^Y111L = PRC2^Y111L (Homo sapiens, UniProt Q15910, Y111L); type: biochemical; conditions: for pIC50: read-out: IC50 Y111L, [SAM] 1 µM; for IC50 Y111L: [SAM] 20 μM
PRC2^Y641N/Y661D = PRC2^Y641N/Y661D (Homo sapiens, UniProt Q15910, Y641N/Y661D); type: biochemical; conditions: for pIC50: read-out: IC50 Y641N/Y6661D, [SAM] 20 μM
[5] = test system: H3K27Me3 peptides in K-P cells; experiment: Histone tail profiling by mass spectrometry; type: cell-based; conditions: 2 or 10 µM, 3 days, vs DMSO control
In short: as §1

[6] = test system: H3K27Me2 and Me3 in K-P cells; experiment: Western blot of H3K27 methylation; type: cell-based; conditions: K-P cells treated with increasing doses
EZH2 WT = conditions: read-out: half-maximal inhibition (IC50); cited from earlier work
EZH2 Y641 mutant = conditions: read-out: half-maximal inhibition (IC50); cited from earlier work

PRC2^Y641N/Y661D, sequence (Q15910 whole entry Y641N/Y661D): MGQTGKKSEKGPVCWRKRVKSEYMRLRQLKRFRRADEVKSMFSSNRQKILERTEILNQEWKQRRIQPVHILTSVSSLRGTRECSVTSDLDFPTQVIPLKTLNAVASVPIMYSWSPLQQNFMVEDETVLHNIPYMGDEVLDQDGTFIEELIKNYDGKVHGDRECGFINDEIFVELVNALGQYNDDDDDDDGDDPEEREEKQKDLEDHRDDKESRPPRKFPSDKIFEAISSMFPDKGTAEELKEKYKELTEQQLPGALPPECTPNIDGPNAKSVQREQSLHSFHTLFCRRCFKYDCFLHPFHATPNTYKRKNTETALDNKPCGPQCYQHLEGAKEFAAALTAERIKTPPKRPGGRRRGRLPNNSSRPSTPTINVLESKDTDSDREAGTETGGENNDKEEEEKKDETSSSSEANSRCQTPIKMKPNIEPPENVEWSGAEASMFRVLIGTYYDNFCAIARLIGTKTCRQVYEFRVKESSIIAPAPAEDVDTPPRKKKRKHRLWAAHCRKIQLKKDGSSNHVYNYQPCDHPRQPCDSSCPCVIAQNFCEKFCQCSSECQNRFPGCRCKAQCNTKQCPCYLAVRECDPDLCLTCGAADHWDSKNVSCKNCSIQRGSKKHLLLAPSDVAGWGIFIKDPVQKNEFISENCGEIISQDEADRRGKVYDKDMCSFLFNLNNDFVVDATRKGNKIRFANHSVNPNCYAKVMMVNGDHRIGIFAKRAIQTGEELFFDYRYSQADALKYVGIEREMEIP
PRC2^Y641N/Y661D, sequence (O75530 whole entry partner): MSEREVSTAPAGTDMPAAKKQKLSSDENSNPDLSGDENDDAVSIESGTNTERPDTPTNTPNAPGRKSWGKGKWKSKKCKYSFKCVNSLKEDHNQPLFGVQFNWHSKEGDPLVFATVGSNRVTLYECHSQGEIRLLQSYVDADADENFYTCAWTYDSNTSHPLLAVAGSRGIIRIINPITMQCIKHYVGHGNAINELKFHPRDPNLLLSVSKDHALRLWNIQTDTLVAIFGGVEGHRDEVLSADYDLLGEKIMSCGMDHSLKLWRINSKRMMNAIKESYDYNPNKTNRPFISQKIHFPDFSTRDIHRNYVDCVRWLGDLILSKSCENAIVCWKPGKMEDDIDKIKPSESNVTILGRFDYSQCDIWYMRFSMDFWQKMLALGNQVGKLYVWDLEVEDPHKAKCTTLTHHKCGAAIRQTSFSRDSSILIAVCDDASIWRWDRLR
PRC2^Y641N/Y661D, sequence (Q15022 whole entry partner): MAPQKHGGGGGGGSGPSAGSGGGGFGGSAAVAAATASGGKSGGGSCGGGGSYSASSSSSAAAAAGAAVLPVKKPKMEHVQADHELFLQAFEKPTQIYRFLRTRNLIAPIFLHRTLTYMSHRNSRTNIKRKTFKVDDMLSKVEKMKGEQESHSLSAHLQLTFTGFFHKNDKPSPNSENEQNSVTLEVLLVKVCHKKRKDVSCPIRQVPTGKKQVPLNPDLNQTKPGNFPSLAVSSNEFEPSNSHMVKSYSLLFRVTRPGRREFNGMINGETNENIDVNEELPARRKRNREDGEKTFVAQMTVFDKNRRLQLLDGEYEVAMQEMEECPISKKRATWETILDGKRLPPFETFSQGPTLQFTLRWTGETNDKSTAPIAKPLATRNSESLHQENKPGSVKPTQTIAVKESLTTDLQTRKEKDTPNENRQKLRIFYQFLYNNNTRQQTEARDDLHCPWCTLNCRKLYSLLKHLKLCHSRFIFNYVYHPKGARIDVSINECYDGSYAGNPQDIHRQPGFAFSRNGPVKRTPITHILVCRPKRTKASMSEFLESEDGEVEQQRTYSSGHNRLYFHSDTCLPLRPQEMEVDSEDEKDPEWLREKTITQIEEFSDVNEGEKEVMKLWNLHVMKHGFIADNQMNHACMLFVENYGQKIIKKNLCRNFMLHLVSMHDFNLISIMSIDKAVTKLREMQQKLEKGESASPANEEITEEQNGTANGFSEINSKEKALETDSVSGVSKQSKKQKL
PRC2^Y111L, sequence (Q15910 whole entry Y111L): as the sequence (Q15910 whole entry Y641N/Y661D) above, with Y111L, N641Y, D661Y counted along it
PRC2^Y111L, sequence (O75530 whole entry partner): as the sequence (O75530 whole entry partner) above
PRC2^Y111L, sequence (Q15022 whole entry partner): as the sequence (Q15022 whole entry partner) above
PRC2^WT, sequence (Q15910 whole entry): as the sequence (Q15910 whole entry Y641N/Y661D) above, with N641Y, D661Y counted along it
PRC2^WT, sequence (O75530 whole entry partner): as the sequence (O75530 whole entry partner) above
PRC2^WT, sequence (Q15022 whole entry partner): as the sequence (Q15022 whole entry partner) above

pIC50 (PRC2^WT; substrate H3K27Me0 peptide) | pIC50 (PRC2^WT; substrate H3K27Me1 peptide) | pIC50 (PRC2^Y111L; substrate H3K27Me0 peptide) | pIC50 (PRC2^Y111L; substrate H3K27Me1 peptide) | IC50 Y111L (PRC2^Y111L; substrate H3K27Me0 peptide) | IC50 Y111L (PRC2^Y111L; substrate H3K27Me1 peptide) | IC50 against PRC2^Y641N/Y661D, fold weaker compared with PRC2^Y641N (PRC2^Y641N/Y661D; 1 μM SAM, both H3K27Me1 and Me2 substrates) | pIC50 (PRC2^Y641N/Y661D; substrate H3K27Me1 peptide) | pIC50 (PRC2^Y641N/Y661D; substrate H3K27Me2 peptide) | SMILES | reduction of BrdU incorporation compared with DMSO control [1] | growth inhibition in cell proliferation assay [2] | decrease in H3K4, K9, K36 and K79 methylation [3] | growth arrest (growth inhibition) in proliferation assay [4] | anti-tumor effect in tumor xenograft studies (tumor xenograft) | anti-tumor effect in WSU-DLCL2 xenograft model (WSU-DLCL2 xenograft) | decrease of K27Me3 methylated peptides [5] | H3K27Me2 and Me3 levels (western blot) [6] | pIC50 (EZH2 WT) | pIC50 (EZH2 Y641 mutant)
 |  |  |  |  |  |  |  |  | CCN(c1cc(-c2ccc(CN3CCOCC3)cc2)cc(C(=O)NCc2c(C)cc(C)[nH]c2=O)c1C)C1CCOCC1 [EPZ-6438, reference compound] | > 90% | refractory | no noticeable decrease | more potent in inducing growth arrest | complete tumor regression without tumor regrowth | partial tumor regression |  |  |  | 
7.70 | 8.05 | 5.51 | 5.38 | inactive | inactive | > 300 fold | < 4.60 | < 4.60 | CCC(CC)n1ccc2c(C(=O)NCc3c(C)cc(C)[nH]c3=O)cc(C#N)cc21 [EI1] | > 90% | refractory | no noticeable decrease |  |  |  | > 2 fold | both H3K27Me2 and Me3 levels decreased | 7.70 to 8.00 | 7.70 to 8.00
